# In publication PMC10376460 (European Journal of Endocrinology, 2023):
# “And” between values parts separate entries of the source, which are not always exact repeats. Equal values may be shown once. “Also recorded” adds a separate entry of the source.
# Assays:
# [1] = biological target: T1, human AKR1C3 (Homo sapiens, UniProt P42330); test: Biochemical enzyme assay: coumberol formation from coumberone; details: read-out: IC50, inhibition of human AKR1C3 activity; coumberone 0.3 µmol/L (Km)
# T1 sequence (P42330 1-323): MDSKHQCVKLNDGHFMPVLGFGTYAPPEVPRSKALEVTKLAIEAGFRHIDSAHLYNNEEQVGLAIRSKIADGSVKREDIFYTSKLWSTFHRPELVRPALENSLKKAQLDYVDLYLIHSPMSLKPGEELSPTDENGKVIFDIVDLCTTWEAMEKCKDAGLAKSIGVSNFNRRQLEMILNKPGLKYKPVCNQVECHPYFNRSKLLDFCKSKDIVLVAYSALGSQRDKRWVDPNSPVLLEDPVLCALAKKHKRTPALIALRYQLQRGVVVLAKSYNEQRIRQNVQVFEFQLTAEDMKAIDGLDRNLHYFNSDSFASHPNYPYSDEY
# [2] = tested on: postmenopausal women; test: Steroid assay; type: in vivo, human; details: 30 mg QD to 60 mg BID for 14 days
# Procedure, shortened: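 Postmenopausal women received test compound QD or BID, or placebo, for 14 days with 5-day follow-up. A commercial validated multiplex LC-MS/MS kit quantified 17 serum steroids at 0-48 h after dosing on day −1, day 1 and day 14, plus predose samples. Fold change was the ratio to the last pre-dose value of the period. Values below LLOQ were excluded.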
# [3] = tested on: premenopausal women; test: Steroid assay; type: in vivo, human
# Procedure, shortened: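 Premenopausal women, pretreatment cycle versus 28-day treatment with 60 mg QD or BID. A validated multiplex LC-MS/MS kit measured 17 serum steroids at 3- to 4-day visits, E3G-triggered visits, first bleeding days and end of treatment. LH-peak-adjusted AUCs were taken from day −5 to +10 per cycle. Cycles were compared with 90% CI and Bonferroni–Holm-adjusted P values, and values below LLOQ were excluded.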
# [4] = tested on: premenopausal women; test: Ovarian function assessment; type: in vivo, human; details: 60 mg QD or BID 28 d
# Procedure, shortened: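 Open-label, intraindividual comparison in 18 premenopausal women: a pretreatment cycle, then oral test compound 60 mg QD or BID for 28 days. Assessments were transvaginal ultrasound (follicle diameter, endometrial thickness), Hoogland scoring of ovarian activity, and a bleeding pattern from daily self-rated maximum bleeding intensity. FSH and LH were sampled at 3- to 4-day visits, with extra visits on urinary E3G rises.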
# [5] = tested on: healthy premenopausal and postmenopausal women; test: Eicosanoid; type: in vivo, human; details: systemic measurements
# Procedure, shortened: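 Plasma from postmenopausal (part A) and premenopausal (part B) women on the test compound. Eicosanoids, including prostaglandins, and polyunsaturated fatty acids were measured together by a published LC-MS/MS method. Part B sampling was at 3- to 4-day visits.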
# [6] = Plasma pharmacokinetics, part A; type: in vivo, human
# Procedure, shortened: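 Postmenopausal women, randomized, double-blind, placebo-controlled (7 active, 2 placebo per step). A single dose was given, then after a 14-28 day washout 3, 30 or 90 mg QD or 60 mg BID for 14 days. Plasma parent and metabolite M-7 were sampled predose to 336 h, plus periodic predose troughs. Noncompartmental parameters, accumulation and linearity indices were derived, and steady state was judged from mean Ctrough.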
# [7] = Plasma pharmacokinetics, part B; type: in vivo, human; details: premenopausal women
# Procedure, shortened: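 Premenopausal women received open-label oral test compound 60 mg QD or BID for 28 days. Plasma parent and metabolite M-7 concentrations were measured. Standard noncompartmental multiple-dose PK parameters were calculated from concentration-time data.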
# [8] = tested on: postmenopausal women; test: Safety assessments; type: in vivo, human
# Procedure, shortened: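 Safety covered adverse event reports, vital signs, ECGs, hematology, serum chemistry including liver function tests (transaminases, alkaline phosphatase) and urinalysis. Total serum bilirubin was followed during and after dosing against an ULN of 1.23 mg/dL. Placebo recipients were pooled, with descriptive statistics.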
# [9] = tested on: AKR1C1; details: concentrations up to 10 µM; cited from earlier work
# [10] = tested on: AKR1C2; details: concentrations up to 10 µM; cited from earlier work
# [11] = tested on: AKR1C4; details: concentrations up to 10 µM; cited from earlier work
# [12] = tested on: organic anion transporting polypeptide (OATP) 1B1/3 transporters; details: in vitro; cited from earlier work
# [13] = tested on: premenopausal women with endometriosis; details: phase 2 study; cited from earlier work
# [14] = LH-peak-adjusted AUC, 60 mg once or twice daily 28 d
# [15] = serum, LH-peak-adjusted (day −5 to +10), 60 mg once or twice daily 28 d
# [16] = treatment vs pretreatment cycle, 60 mg once or twice daily 28 d
structure (smiles),measurement,setting,value
CN(CCC(=O)O)C(=O)c1ccc2c(c1)CC[C@@H]1[C@@H]2CC[C@]2(C)C(c3cncc(F)c3)=CC[C@@H]12 [BAY1128688],IC50,[1],1.4 nM
same,serum concentrations of androsterone,[2],increased in a dose-dependent manner
same,changes in serum E2 (17β-estradiol) concentrations,[3]; 60 mg QD or BID 28 d,no concomitant changes; also recorded: no systematic changes
same,changes in serum progesterone concentrations,[3]; 60 mg QD or BID 28 d,no concomitant changes; also recorded: no systematic changes
same,"serum testosterone, treatment cycle vs pretreatment cycle",[3]; 60 mg QD or BID 28 d,slightly decrease
same,"11-Deoxycorticosterone: X-fold change from baseline, mean",[3]; [14],0.88
same,"11-Deoxycorticosterone: X-fold change from baseline, median",[3]; [14],0.87
same,"11-Deoxycortisol: X-fold change from baseline, mean",[3]; [14],0.85
same,"11-Deoxycortisol: X-fold change from baseline, median",[3]; [14],0.79
same,"17alpha-Hydroxyprogesterone: X-fold change from baseline, mean",[3]; [14],0.88
same,"17alpha-Hydroxyprogesterone: X-fold change from baseline, median",[3]; [14],0.87
same,"Aldosterone: X-fold change from baseline, mean",[3]; [14],1.05
same,"Aldosterone: X-fold change from baseline, median",[3]; [14],0.94
same,"Androstenedione: X-fold change from baseline, mean",[3]; [14],0.99
same,"Androstenedione: X-fold change from baseline, median",[3]; [14],0.98
same,"Androsterone: X-fold change from baseline, mean",[3]; [14],2.95
same,"Androsterone: X-fold change from baseline, median",[3]; [14],2.42
same,"Corticosterone: X-fold change from baseline, mean",[3]; [14],0.98
same,"Corticosterone: X-fold change from baseline, median",[3]; [14],0.95
same,"Cortisol: X-fold change from baseline, mean",[3]; [14],0.95
same,"Cortisol: X-fold change from baseline, median",[3]; [14],0.92
same,"Cortisone: X-fold change from baseline, mean",[3]; [14],0.94
same,"Cortisone: X-fold change from baseline, median",[3]; [14],0.92
same,"Dehydroepiandrosterone sulfate: X-fold change from baseline, mean",[3]; [14],1.11
same,"Dehydroepiandrosterone sulfate: X-fold change from baseline, median",[3]; [14],1.12
same,"Dehydroepiandrosterone: X-fold change from baseline, mean",[3]; [14],0.83
same,"Dehydroepiandrosterone: X-fold change from baseline, median",[3]; [14],0.78
same,"Dihydrotestosterone: X-fold change from baseline, mean",[3]; [14],1.52
same,"Dihydrotestosterone: X-fold change from baseline, median",[3]; [14],1.53
same,"Estradiol: X-fold change from baseline, mean",[3]; [14],1.06
same,"Estradiol: X-fold change from baseline, median",[3]; [14],1.12
same,"Estrone: X-fold change from baseline, mean",[3]; [14],1.05
same,"Estrone: X-fold change from baseline, median",[3]; [14],1.08
same,"Etiocholanolone: X-fold change from baseline, mean",[3]; [14],1.96
same,"Etiocholanolone: X-fold change from baseline, median",[3]; [14],1.70
same,"Progesterone: X-fold change from baseline, mean",[3]; [14],0.84
same,"Progesterone: X-fold change from baseline, median",[3]; [14],0.90
same,"Testosterone: X-fold change from baseline, mean",[3]; [14],0.86
same,"Testosterone: X-fold change from baseline, median",[3]; [14],0.87
same,11-Deoxycorticosterone: Treatment period AUC,[3]; [15],1.61 nmol/day
same,11-Deoxycortisol: Treatment period AUC,[3]; [15],4.84 nmol/day
same,17alpha-Hydroxyprogesterone: Treatment period AUC,[3]; [15],42.5 nmol/day
same,Aldosterone: Treatment period AUC,[3]; [15],3.17 nmol/day
same,Androstenedione: Treatment period AUC,[3]; [15],51.1 nmol/day
same,Androsterone: Treatment period AUC,[3]; [15],20.6 nmol/day
same,Corticosterone: Treatment period AUC,[3]; [15],90.6 nmol/day
same,Cortisol: Treatment period AUC,[3]; [15],4102 nmol/day
same,Cortisone: Treatment period AUC,[3]; [15],859 nmol/day
same,Dehydroepiandrosterone sulfate: Treatment period AUC,[3]; [15],69 510 nmol/d
same,Dehydroepiandrosterone: Treatment period AUC,[3]; [15],130 nmol/day
same,Dihydrotestosterone: Treatment period AUC,[3]; [15],10.2 nmol/day
same,Estradiol: Treatment period AUC,[3]; [15],7.29 nmol/day
same,Estrone: Treatment period AUC,[3]; [15],4.02 nmol/day
same,Etiocholanolone: Treatment period AUC,[3]; [15],7.01 nmol/day
same,Progesterone: Treatment period AUC,[3]; [15],213 nmol/day
same,Testosterone: Treatment period AUC,[3]; [15],9.45 nmol/day
same,"androsterone on-treatment value, maximum","[3]; serum, 60 mg QD or BID",6.36 nmol/L
same,11-Deoxycorticosterone: AUC difference (mixed linear model),[3]; [16],-0.308 nmol/day
same,11-Deoxycortisol: AUC difference (mixed linear model),[3]; [16],-0.953 nmol/day
same,17alpha-Hydroxyprogesterone: AUC difference (mixed linear model),[3]; [16],-5.20 nmol/day
same,Aldosterone: AUC difference (mixed linear model),[3]; [16],0.0041 nmol/day
same,Androstenedione: AUC difference (mixed linear model),[3]; [16],-0.312 nmol/day
same,Androsterone: AUC difference (mixed linear model),[3]; [16],13.5 nmol/day
same,Corticosterone: AUC difference (mixed linear model),[3]; [16],-17.7 nmol/day
same,Cortisol: AUC difference (mixed linear model),[3]; [16],-407 nmol/day
same,Cortisone: AUC difference (mixed linear model),[3]; [16],-55.6 nmol/day
same,Dehydroepiandrosterone sulfate: AUC difference (mixed linear model),[3]; [16],9524 nmol/day
same,Dehydroepiandrosterone: AUC difference (mixed linear model),[3]; [16],-23.3 nmol/day
same,Dihydrotestosterone: AUC difference (mixed linear model),[3]; [16],3.49 nmol/day
same,Estradiol: AUC difference (mixed linear model),[3]; [16],0.343 nmol/day
same,Estrone: AUC difference (mixed linear model),[3]; [16],0.139 nmol/day
same,Etiocholanolone: AUC difference (mixed linear model),[3]; [16],3.47 nmol/day
same,Progesterone: AUC difference (mixed linear model),[3]; [16],-50.6 nmol/day
same,Testosterone: AUC difference (mixed linear model),[3]; [16],-1.43 nmol/day
same,menstrual cyclicity and ovarian function,[4],not altered
same,participants with Hoogland score of 6 (normal ovulation) in treatment cycle,[4],14 of 18 and 14/18
same,impact on prostaglandins investigated,[5],no obvious impact
same,RAAUC (accumulation ratio),"[6]; 60 mg BID, geometric mean/%CV",2.32
same,time until PK steady-state conditions were reached (mean Ctrough),[6]; all dose groups,4 to 8 days
same,multiple-dose PK parameters compared with postmenopausal women,[7],Largely similar
same,"individual maximum increase in total serum bilirubin, fold ULN","[8]; 60 mg BID, day 13",around 1.2 fold ULN
same,"individual maximum increase in total serum bilirubin, fold ULN","[8]; 90 mg QD, day 6",around 2.3 fold ULN
same,overall safety and tolerability,"[8]; 2 or 4 weeks of treatment, healthy female participants",safe and well tolerated
same,"increases in serum bilirubin, fold above the ULN",[8]; all participants except two,below 1.50 fold
same,changes in liver enzymes (transaminases; alkaline phosphatase),"[8]; any of the participants, parts A and B",no concomitant changes
same,inhibition of AKR1C1,[9],no inhibition
same,inhibition of AKR1C2,[10],no inhibition
same,inhibition of AKR1C4,[11],no inhibition
same,inhibition of OATP 1B1/3 transporters,[12],inhibitor
same,finding that terminated development,[13],hepatotoxicity
